Among the data in the array DNA melting data of Ke et al. (doi:10.1101/2024.01.08.574731) are folding enthalpy and Tm values, retold here.

A short description of data set [1]: folding enthalpy; higher = less favourable; fluorescence melt of hairpins on a sequencing array, two-state fit. Particulars: sodium 0.088 M. A digest of the protocol:
(§1)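 Bootstrapped two-state fits yielded melting temperature and folding enthalpy for library hairpins. Cy3 fluorescence, with annealed Cy3 and quencher oligos, was imaged on a sequenced MiSeq flow cell in 50 mM Na-HEPES pH 8.0, 25 mM NaCl in 2.5 °C steps up to 60 °C, and normalised to pre-quench Cy3 and to control constructs. Four replicates were combined by inverse variance, and fitted temperatures were raised by 9.35 °C to match UV melts.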

Data set [2] can be described thus: melting temperature; fluorescence melt of hairpins on a sequencing array, two-state fit, raised by 9.35 °C to match UV melts. To be noted: sodium 0.088 M. A digest of the protocol:
as §1

CGCTCGGAAACGACGGCG ((((((....)))..))): the folding enthalpy in data set [1] was -22.7 kcal/mol. In data set [2], the Tm is 46.6 °C.
In the same order, the values of GTGCAGGGAAACCTGCGC (.(((((....))))).) are -26.2 kcal/mol and 58.9 °C.
The like results for GTGGTTCGAAAGAAGCAC (((.(((....))).))) were, in that order, -41.7 kcal/mol and 60.1 °C.
For GGCCTCGGAAACGGGGTC (.((.((....)).)).), in data set [1], the folding enthalpy is -37.2 kcal/mol. Further, in data set [2], the Tm is 48.6 °C.
In the same order, the values of GTACTGGGAAACTAGTGC (.(((.(....).))).) are -19.4 kcal/mol and 31.2 °C.
The like results for GGCGCACCGAAAGGTGCC (((..(((....)))))) were, in that order, -6.69 kcal/mol and 47.5 °C.
The like results for GCAGAGCGAAAGCATTGC (((..((....))..))) were, in that order, -17.3 kcal/mol and 49.9 °C.
Regarding GCGACATGTCGC ((((....)))), the folding enthalpy in data set [1] was -37 kcal/mol. Moreover, in data set [2], the Tm was determined as 63.8 °C.
In the same order, the values of GTTGTGACGAAAGTCAAC (((..(((....)))))) are -21.6 kcal/mol and 49.7 °C.
The like results for GCGAACCGAAAGGTCCGC (((.(((....))).))) were, in that order, -44.5 kcal/mol and 62.8 °C.
On to AAGCAGAAATGCTT (((((....))))), for which the folding enthalpy in data set [1] was -16.8 kcal/mol. Also, in data set [2], the Tm came to 42.1 °C.
In the same order, the values of GCTCGGGCGAAAGCCAGC (((..(((....)))))) are -8.16 kcal/mol and 52 °C.
In the same order, the values of GGGATGGCGAAAGCCCCC (((..(((....)))))) are -15.7 kcal/mol and 47.3 °C.
As for GCCACACGAAAGTGGGC (((.(((....)))))), the folding enthalpy in data set [1] was -24.6 kcal/mol. In addition, in data set [2], the Tm worked out at 60.4 °C.
The like results for GATCGGCCGCCGATC ((((((...)))))) were, in that order, -36.6 kcal/mol and 55.7 °C.
In the same order, the values of GATCATCGATATGATC ((((((....)))))) are -29.4 kcal/mol and 45.3 °C.
In the same order, the values of GATCTGATGCAGATC ((((((...)))))) are -34.5 kcal/mol and 48 °C.
With GATCGACTCTTCGATC ((((((....)))))), the folding enthalpy in data set [1] is -39.5 kcal/mol. Further, the Tm in data set [2] is 52.7 °C.
Turning to GCGTGCGCGAAAGCGCGC (((..(((....)))))), in data set [1], the folding enthalpy was -6.87 kcal/mol. Further, in data set [2], the Tm is 65.1 °C.
The like results for GGGGCCGAAAGGCCTCCC ((((((....)))..))) were, in that order, -9.22 kcal/mol and 54.8 °C.
The like results for GATCCTCAGAAGGATC ((((((....)))))) were, in that order, -35.3 kcal/mol and 51 °C.
In the same order, the values of GGAAGTGGAAACACTCCC ((.((((....)))).)) are -23 kcal/mol and 42.7 °C.
Consider GTCGACCCGAAAGGGGAC (((..(((....)))))), for which, in data set [1], the folding enthalpy was -13.4 kcal/mol. In addition, the Tm in data set [2] is 40 °C.
In the same order, the values of GATCGGTGAACCGATC ((((((....)))))) are -43.4 kcal/mol and 61 °C.
In the same order, the values of GTCATCGAAAGATAAGAC ((((((....)))..))) are -21 kcal/mol and 31.6 °C.
In the same order, the values of GTAAGTGGAAACATTTAC ((((.((....)).)))) are -25.6 kcal/mol and 32.3 °C.
Take GTTTGGCGAAAGCCGAAC (((.(((....))).))): the folding enthalpy in data set [1] was -20.6 kcal/mol. In addition, the Tm in data set [2] was determined as 58.8 °C.
The like results for GGGGTTGGAAACAACTCC ((.((((....)))).)) were, in that order, -37.5 kcal/mol and 51.3 °C.
The like results for GTTCTGGGAAACCAAAAC (((.(((....))).))) were, in that order, -12.4 kcal/mol and 26.5 °C.
In the same order, the values of GCCTCACGAAAGTGCGGC (((.(((....))).))) are -43.1 kcal/mol and 57.7 °C.
Regarding GAACTCGGAAACGAGCTC ((.((((....)))).)), the folding enthalpy in data set [1] is -19 kcal/mol. The Tm in data set [2] turned out to be 42.2 °C.
In the case of GAGTAGGGAAACTTACTC (((((.(....).))))), the folding enthalpy in data set [1] was -25.6 kcal/mol. Further, the Tm in data set [2] is 35.5 °C.
Turning to GCGCTGCGAAAGCATCGC (((.(((....))).))), in data set [1], the folding enthalpy was -60.2 kcal/mol. Moreover, the Tm in data set [2] is 58.6 °C.
The like results for GTTTGCCCGAAAGGGAAC (((..(((....)))))) were, in that order, -11.3 kcal/mol and 32.5 °C.
The like results for GGATTCGAAAGAATTCC ((((((....))).))) were, in that order, -20.4 kcal/mol and 42.6 °C.
In the same order, the values of GCGGGAATCCGC ((((....)))) are -27.9 kcal/mol and 68.3 °C.
With GTTTTCGGAAACGAAAAC (((((((....))))))), the folding enthalpy in data set [1] was -42.6 kcal/mol. In addition, the Tm in data set [2] was determined as 58.5 °C.
The like results for CGCTGCGGAAACGCGCG (((.(((....)))))) were, in that order, -27.1 kcal/mol and 60.8 °C.
The like results for GATCTGGGGCAGATC ((((((...)))))) were, in that order, -29.4 kcal/mol and 46.5 °C.
The like results for GATCTGGGACCAGATC ((((((....)))))) were, in that order, -43.4 kcal/mol and 54.7 °C.
On to GCCGAGAAATCGGC (((((....))))), for which the folding enthalpy in data set [1] was -28.4 kcal/mol. In addition, the Tm in data set [2] turned out to be 64.8 °C.
In the same order, the values of GACCACCGAAAGGTAGTC (((.(((....))).))) are -31.6 kcal/mol and 47 °C.
GCGGGCACGAAAGTGCGC (((..(((....)))))): in data set [1], the folding enthalpy was -10.2 kcal/mol. The Tm in data set [2] came out at 52.5 °C.
The like results for GCGACGGGAAACCGCCAC (.(.(((....))).).) were, in that order, -13.4 kcal/mol and 31.9 °C.
The like results for GATCCCACTTGGGATC ((((((....)))))) were, in that order, -42.5 kcal/mol and 61.1 °C.
The like results for GATCTTTCTCAAGATC ((((((....)))))) were, in that order, -33.4 kcal/mol and 42.6 °C.
In the case of GAAGTGAAAACTTC (((((....))))), in data set [1], the folding enthalpy was -23.2 kcal/mol. Moreover, the Tm in data set [2] stood at 43.1 °C.
In the same order, the values of GATCTTAACTAAGATC ((((((....)))))) are -32.5 kcal/mol and 44 °C.
For the sequence GCCACAACGAAAGTTGGC (((..(((....)))))), in data set [1], the folding enthalpy is -15.3 kcal/mol. The Tm in data set [2] amounted to 48.5 °C.
As to GCACACCGAAAGGTCTGC (((.(((....))).))), the folding enthalpy in data set [1] was -26.5 kcal/mol. Moreover, the Tm in data set [2] was determined as 47 °C.
In the same order, the values of GATCACAAGCGTGATC ((((((....)))))) are -37.6 kcal/mol and 56.6 °C.
In the same order, the values of GAGGACGAAAGTCAGCTC ((((((....)))..))) are -15 kcal/mol and 42 °C.
The like results for GATCTTATATAAGATC ((((((....)))))) were, in that order, -34.1 kcal/mol and 44.9 °C.
GGACACGGAAACGTGTTC (.(((((....))))).): in data set [1], the folding enthalpy is -24.8 kcal/mol. Also, the Tm in data set [2] amounted to 54.9 °C.
The like results for GAGGCCGAAAGGCAACTC ((((((....)))..))) were, in that order, -14.2 kcal/mol and 46.7 °C.
In the same order, the values of GCTCGCGAAAGCGAGAGC ((((((....)))..))) are -9.87 kcal/mol and 66.7 °C.
In the same order, the values of GCCATCGAAAGATCGGGC ((((((....)))..))) are -25.1 kcal/mol and 41.6 °C.
Consider GGGTTGCCGAAAGGCCCC (((..(((....)))))), for which the folding enthalpy in data set [1] was -14.5 kcal/mol. In addition, in data set [2], the Tm is 48.4 °C.
In the same order, the values of GGACCCTCGAAAGAGTCC (((..(((....)))))) are -16.3 kcal/mol and 35.9 °C.
The like results for CAGAGGAAACTCTG (((((....))))) were, in that order, -21.1 kcal/mol and 45 °C.
In the same order, the values of GCGTTAGGAAACTAGTGC ((..(((....)))..)) are -11.4 kcal/mol and 25.7 °C.
Consider GTGAGGCCGAAAGGCCAC (((..(((....)))))), for which the folding enthalpy in data set [1] was -11.7 kcal/mol. Moreover, the Tm in data set [2] is 50.3 °C.
In the same order, the values of GGTAATGGAAACATTATC (.(((((....))))).) are -26.8 kcal/mol and 35.7 °C.
In the same order, the values of GCGAGCTCTCGC ((((....)))) are -30.9 kcal/mol and 53.1 °C.
As to GTACACGGAAACGTGTAC (((((((....))))))), the folding enthalpy in data set [1] was -37.7 kcal/mol. Besides, the Tm in data set [2] stood at 63.4 °C.
The like results for GCCTGGCGAAAGCCTTGC ((..(((....)))..)) were, in that order, -13 kcal/mol and 42.1 °C.
In the same order, the values of GCCTACGAAAGTACCGGC ((((((....)))..))) are -25.6 kcal/mol and 36.9 °C.
The like results for GTCGCTGGAAACAGTGGC (.(.(((....))).).) were, in that order, -27.8 kcal/mol and 45.4 °C.
For the sequence GCAAACTCGAAAGAGTGC (((..(((....)))))), the folding enthalpy in data set [1] is -18 kcal/mol. Moreover, in data set [2], the Tm stood at 43.8 °C.
In the same order, the values of GTGTACGGAAACGTATGC (..((((....))))..) are -26.7 kcal/mol and 39.5 °C.
In the same order, the values of GAGGACGAAAGTCCGCTC ((((((....)))..))) are -12.1 kcal/mol and 67.5 °C.
In the same order, the values of GCAAGCGAAAGCTTTTGC ((((((....)))..))) are -12.8 kcal/mol and 42.2 °C.
Regarding GCGCAACGAAAGTTACGC (((.(((....))).))), the folding enthalpy in data set [1] was -44.9 kcal/mol. The Tm in data set [2] amounted to 57.5 °C.
The like results for GTGTTGGGAAACTGACAC ((((..(....)..)))) were, in that order, -27.6 kcal/mol and 39.3 °C.
